This is an account of results in ChEMBL document CHEMBL3286371, “wALADin benzimidazoles differentially modulate the function of porphobilinogen synthase orthologs” (J Med Chem, 2014).

Test [1] concerns the target Delta-aminolevulinic acid dehydratase (Yersinia enterocolitica W22703, UniProt F4MUJ9). The test can be described thus: Stimulation of Yersinia enterocolitica recombinant PBGS expressed in Escherichia coli using 5-ALA as substrate.
Test [2] has as its target Delta-aminolevulinic acid dehydratase (Pseudomonas aeruginosa (strain ATCC 15692 / PAO1 / 1C / PRS 101 / LMG12228)) (UniProt Q59643). The test can be described thus: Inhibition of Pseudomonas aeruginosa PAO1 recombinant PBGS using 5-ALA as substrate at […].
The nature of test [3]: Stimulation of Toxoplasma gondii recombinant PBGS using 5-ALA as substrate. Put shortly:
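T. gondii PBGS, expressed from pET-21b in BL21 E. coli and purified, at 250 nM subunit in 100 mM Tris-HCl pH 8.0 with 1 mM MgCl2, 5 mM DTT and 0.2 mM 5-ALA, 20 min at 36 °C. Porphobilinogen detected with Ehrlich's reagent. Activity normalized to 6.7% DMSO control. EC50 by variable-slope agonist fit.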

Test [4] concerns the target T1, Delta-aminolevulinic acid dehydratase (Wolbachia sp. subsp. Brugia malayi (strain TRS), UniProt Q5GSR3).
T1 sequence (Q5GSR3 whole entry): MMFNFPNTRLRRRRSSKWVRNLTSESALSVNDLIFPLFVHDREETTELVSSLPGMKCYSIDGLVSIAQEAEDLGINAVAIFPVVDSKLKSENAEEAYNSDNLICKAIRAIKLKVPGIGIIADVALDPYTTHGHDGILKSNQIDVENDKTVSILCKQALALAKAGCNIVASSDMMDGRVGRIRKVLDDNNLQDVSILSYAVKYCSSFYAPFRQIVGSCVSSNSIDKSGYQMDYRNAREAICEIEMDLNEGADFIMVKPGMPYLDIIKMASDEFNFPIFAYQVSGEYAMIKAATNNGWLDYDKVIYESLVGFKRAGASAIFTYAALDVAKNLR
As to the kind of experiment: Inhibition of C-terminal His-tagged Wolbachia PBGS using 5-ALA as substrate.

Test [5] has as its target Delta-aminolevulinic acid dehydratase (Pseudomonas aeruginosa (strain ATCC 15692 / PAO1 / 1C / PRS 101 / LMG12228)) (UniProt Q59643). The test can be described thus: Stimulation of Pseudomonas aeruginosa PAO1 recombinant PBGS using 5-ALA as substrate relative to control. A digest of the protocol: (§1)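 His-tagged PaPBGS at 150 nM subunit in 100 mM Tris-HCl pH 8.0 with 1 mM MgCl2, 100 mM KCl and 0.2 mM 5-ALA, 10 min at 36 °C, with turnover at most 30%. Porphobilinogen read with Ehrlich's reagent. Activity normalized to 6.7% DMSO control as 100%. EC50 from variable-slope agonist fit.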

Test [6] addresses T2, Delta-aminolevulinic acid dehydratase (Escherichia coli (strain K12), UniProt P0ACB2).
T2 sequence (P0ACB2 whole entry): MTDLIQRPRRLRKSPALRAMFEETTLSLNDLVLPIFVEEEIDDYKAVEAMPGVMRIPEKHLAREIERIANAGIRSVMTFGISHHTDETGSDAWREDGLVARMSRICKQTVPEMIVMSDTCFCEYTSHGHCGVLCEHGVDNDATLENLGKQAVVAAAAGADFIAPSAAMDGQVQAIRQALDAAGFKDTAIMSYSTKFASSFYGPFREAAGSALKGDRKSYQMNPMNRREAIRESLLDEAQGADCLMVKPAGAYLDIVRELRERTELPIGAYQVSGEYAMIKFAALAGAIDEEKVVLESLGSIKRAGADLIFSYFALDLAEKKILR
As to the kind of experiment: Stimulation of Escherichia coli recombinant PBGS using 5-ALA as substrate. Put shortly:
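E. coli PBGS at 200 nM subunit in 100 mM BTP-HCl pH 8.1 with 1 mM MgCl2, 10 μM ZnCl2, 5 mM DTT and 0.2 mM 5-ALA, 10 min at 36 °C. Porphobilinogen detected with Ehrlich's reagent. Activity normalized to control with 6.7% DMSO set at 100%. EC50 by log(agonist) vs response variable-slope fit.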

For test [7], the target named is T3, Delta-aminolevulinic acid dehydratase (Homo sapiens, UniProt P13716).
T3 sequence (P13716 whole entry): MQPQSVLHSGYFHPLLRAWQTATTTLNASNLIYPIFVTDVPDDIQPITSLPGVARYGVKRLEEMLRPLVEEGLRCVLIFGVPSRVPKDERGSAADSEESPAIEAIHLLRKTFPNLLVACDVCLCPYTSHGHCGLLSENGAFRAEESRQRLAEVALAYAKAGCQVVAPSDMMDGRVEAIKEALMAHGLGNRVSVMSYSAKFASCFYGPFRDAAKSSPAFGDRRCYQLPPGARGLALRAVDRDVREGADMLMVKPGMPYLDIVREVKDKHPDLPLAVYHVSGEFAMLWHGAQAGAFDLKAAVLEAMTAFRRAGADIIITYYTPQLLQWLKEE
As to the kind of experiment: Inhibition of human PBGS using 5-ALA as substrate.

Test [8] concerns the target T4, Delta-aminolevulinic acid dehydratase, chloroplastic (Pisum sativum, UniProt P30124).
T4 sequence (P30124 whole entry): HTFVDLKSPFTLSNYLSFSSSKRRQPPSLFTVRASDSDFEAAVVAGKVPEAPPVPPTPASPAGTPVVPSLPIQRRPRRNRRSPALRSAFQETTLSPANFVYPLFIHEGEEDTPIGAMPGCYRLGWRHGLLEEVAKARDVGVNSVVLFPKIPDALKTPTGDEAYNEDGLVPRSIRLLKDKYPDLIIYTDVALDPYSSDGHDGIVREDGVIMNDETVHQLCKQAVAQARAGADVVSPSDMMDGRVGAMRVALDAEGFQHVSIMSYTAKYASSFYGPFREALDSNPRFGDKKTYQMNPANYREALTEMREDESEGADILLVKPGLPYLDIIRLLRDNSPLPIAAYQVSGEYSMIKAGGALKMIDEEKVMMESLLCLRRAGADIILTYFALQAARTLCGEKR
As to the kind of experiment: Inhibition of Pisum sativum PBGS using 5-ALA as substrate. The arrangement: species or system Lathyrus oleraceus. A digest of the protocol: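 Pea (P. sativum) PBGS at 300 nM subunit in 100 mM BTP-HCl pH 8.5 with 1 mM MgCl2, 5 mM DTT and 0.2 mM 5-ALA, 15 min at 36 °C. Porphobilinogen detected with Ehrlich's reagent. Activity normalized to 6.7% DMSO control as 100%. IC50 from variable-slope normalized-response fit.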

The target in test [9] is Delta-aminolevulinic acid dehydratase (Yersinia enterocolitica W22703) (UniProt F4MUJ9). As to the kind of experiment: Stimulation of Yersinia enterocolitica recombinant PBGS expressed in Escherichia coli using 5-ALA as substrate relative to control. A digest of the protocol:
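Y. enterocolitica PBGS, expressed in E. coli from pET3, at 150 nM subunit in 100 mM BTP-HCl pH 8.0 with 1 mM MgCl2, 5 mM DTT, 100 mM KCl and 0.2 mM 5-ALA, 10 min at 36 °C. Porphobilinogen read with Ehrlich's reagent. Activity normalized to 6.7% DMSO control as 100%. EC50 from variable-slope agonist fit.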

The target of test [10] is T5, Delta-aminolevulinic acid dehydratase (Escherichia coli (strain K12)) (UniProt P0ACB2).
T5 sequence (whole entry): T2 sequence (P0ACB2 whole entry)
The test can be described thus: Stimulation of Escherichia coli recombinant PBGS using 5-ALA as substrate relative to control. A digest of the protocol: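 E. coli PBGS at 200 nM subunit in 100 mM BTP-HCl pH 8.1 with 1 mM MgCl2, 10 μM ZnCl2, 5 mM DTT and 0.2 mM 5-ALA, 10 min at 36 °C. Porphobilinogen detected with Ehrlich's reagent. EC50 by log(agonist) vs response variable-slope fit.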

Test [11] has as its target T6, Delta-aminolevulinic acid dehydratase (Pseudomonas aeruginosa (strain ATCC 15692 / PAO1 / 1C / PRS 101 / LMG12228), UniProt Q59643). As to the kind of experiment: Stimulation of Pseudomonas aeruginosa PAO1 recombinant PBGS using 5-ALA as substrate. A digest of the protocol: as §1
Test [12] has as its target T7, Delta-aminolevulinic acid dehydratase (Drosophila melanogaster, UniProt Q9VTV9).
T7 sequence (Q9VTV9 whole entry): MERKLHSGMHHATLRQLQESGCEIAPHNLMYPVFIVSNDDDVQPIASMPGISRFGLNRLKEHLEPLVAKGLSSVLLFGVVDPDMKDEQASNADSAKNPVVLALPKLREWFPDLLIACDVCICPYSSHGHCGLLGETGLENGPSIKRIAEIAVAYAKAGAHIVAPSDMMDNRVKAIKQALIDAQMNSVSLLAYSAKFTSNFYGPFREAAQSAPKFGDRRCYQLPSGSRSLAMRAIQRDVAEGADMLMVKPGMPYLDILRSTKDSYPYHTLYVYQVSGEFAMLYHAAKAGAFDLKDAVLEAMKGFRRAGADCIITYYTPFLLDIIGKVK
The test can be described thus: Inhibition of Drosophila melanogaster recombinant PBGS using 5-ALA as substrate.

Test [13] has as its system Toxoplasma gondii. As to the kind of experiment: Stimulation of Toxoplasma gondii recombinant PBGS using 5-ALA as substrate relative to control. A digest of the protocol:
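Recombinant T. gondii PBGS (hemB in pET-21b, expressed in BL21 E. coli) at 250 nM subunit in 100 mM Tris-HCl pH 8.0, 1 mM MgCl2, 5 mM DTT, with 200 μM 5-ALA, 20 min at 36 °C. Porphobilinogen was read with Ehrlich's reagent, and turnover was kept at or below 30%.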

The target in test [14] is T6, Delta-aminolevulinic acid dehydratase. The test can be described thus: Inhibition of Pseudomonas aeruginosa PAO1 recombinant PBGS using 5-ALA as substrate. A digest of the protocol:
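Turnover kept at or below 30%. Porphobilinogen measured with Ehrlich's reagent. IC50 by variable-slope fit of activity normalized to DMSO control.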

Test [15] concerns the target T5, Delta-aminolevulinic acid dehydratase (Escherichia coli (strain K12)). As to the kind of experiment: Stimulation of Escherichia coli recombinant PBGS using 5-ALA as substrate at […].
The target is the same in test [16]. As to the kind of experiment: Inhibition of Escherichia coli recombinant PBGS using 5-ALA as substrate at […].
For test [17], the system named is Toxoplasma gondii. The test can be described thus: Inhibition of Toxoplasma gondii recombinant PBGS using 5-ALA as substrate at […].
The target in test [18] is Delta-aminolevulinic acid dehydratase (Yersinia enterocolitica W22703) (UniProt F4MUJ9). As to the kind of experiment: Inhibition of Yersinia enterocolitica recombinant PBGS expressed in Escherichia coli using 5-ALA as substrate at […].
Delta-aminolevulinic acid dehydratase (Yersinia enterocolitica W22703), sequence (F4MUJ9 as listed by the source): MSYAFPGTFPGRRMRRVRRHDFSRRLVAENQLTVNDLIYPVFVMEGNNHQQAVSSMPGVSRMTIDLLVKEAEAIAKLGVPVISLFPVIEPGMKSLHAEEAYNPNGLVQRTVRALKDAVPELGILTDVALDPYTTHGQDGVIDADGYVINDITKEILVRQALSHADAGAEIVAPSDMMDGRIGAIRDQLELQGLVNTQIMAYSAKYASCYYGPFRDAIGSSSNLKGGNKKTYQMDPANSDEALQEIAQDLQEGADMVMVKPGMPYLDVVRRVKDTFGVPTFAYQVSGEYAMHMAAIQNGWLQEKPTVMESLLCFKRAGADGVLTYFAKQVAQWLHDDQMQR
Test [19] can be described thus: Ratio of IC50 for Pisum sativum PBGS to IC50 for C-terminal His-tagged Wolbachia PBGS.
Test [20] has as its target Delta-aminolevulinic acid dehydratase (Pseudomonas aeruginosa (strain ATCC 15692 / PAO1 / 1C / PRS 101 / LMG12228)) (UniProt Q59643). As to the kind of experiment: Stimulation of Pseudomonas aeruginosa PAO1 recombinant PBGS using 5-ALA as substrate at […].
Test [21] addresses Delta-aminolevulinic acid dehydratase (Yersinia enterocolitica W22703) (UniProt F4MUJ9). As to the kind of experiment: Stimulation of Yersinia enterocolitica recombinant PBGS expressed in Escherichia coli using 5-ALA as substrate at […].
Test [22] relates to Toxoplasma gondii. As to the kind of experiment: Stimulation of Toxoplasma gondii recombinant PBGS using 5-ALA as substrate at […].

Calls of active or inactive are those of the source. The calls are words filed in the database; no cut-off is given here.

T6 sequence (Q59643 whole entry): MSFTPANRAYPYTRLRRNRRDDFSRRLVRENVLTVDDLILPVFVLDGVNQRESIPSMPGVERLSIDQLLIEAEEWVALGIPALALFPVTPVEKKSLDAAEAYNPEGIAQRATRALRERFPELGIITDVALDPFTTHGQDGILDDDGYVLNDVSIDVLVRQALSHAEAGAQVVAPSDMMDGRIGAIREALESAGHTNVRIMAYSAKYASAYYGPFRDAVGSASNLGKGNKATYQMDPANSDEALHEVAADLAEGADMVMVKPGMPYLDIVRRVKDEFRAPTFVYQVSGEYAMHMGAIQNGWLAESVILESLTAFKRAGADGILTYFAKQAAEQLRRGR
Delta-aminolevulinic acid dehydratase (Pseudomonas aeruginosa (strain ATCC 15692 / PAO1 / 1C / PRS 101 / LMG12228)), sequence (Q59643 whole entry): as above
Delta-aminolevulinic acid dehydratase (Yersinia enterocolitica W22703, UniProt F4MUJ9), sequence (F4MUJ9 whole entry, one chain of several): as the sequence (F4MUJ9 as listed by the source) above

With `O=C(NCCc1nc2c(C(=O)O)cccc2n1Cc1cccc(C(F)(F)F)c1)c1cccs1`, the EC50 (commonly the concentration at which the effect is half-maximal) in test [1] came to 23 µM; in test [3], 21 µM; in [6], 19 µM; in test [11], 15 µM. In [2], the inhibition result is “inactive”. For the same molecule, the IC50 (as a rule, the midpoint of a concentration-inhibition curve) in [4] is 500 µM; in test [7], 500 µM; in [8], > 500 µM; in test [12], > 1000 µM. The Smax in test [5] stood at 136%; in test [9], 123%; in [10], 116%; in [13], 130%.
With `O=C(O)c1c2c(nc3ccccc13)CCN(C(=O)c1cccc(C(F)(F)F)c1)C2`, the inhibition result in test [2], in [16], in test [17] and in test [18] was “inactive” throughout. Further, the IC50 in test [14] is 475 µM; in test [8], 88.2 µM; in [12], > 1000 µM. For the same molecule, the Smax in test [15], in test [20], in test [21] and in [22] was 100% in each case. The Ratio IC50 in test [19] was 10.
For the molecule `O=C(O)c1ccc2c(c1)nc(CCNC(=O)c1cccs1)n2Cc1ccc(C(F)(F)F)cc1`, the EC50 is 37 µM in test [3], 39 µM in test [6] and 68 µM in [11]. Moreover, the IC50 in test [4] turned out to be 38.6 µM; in test [7], 637 µM; in test [8], 44.3 µM; in test [12] it was 1010 µM. Besides, the values for the Smax in [5], in test [9] and in test [13] were 140%, 142% and 118%, respectively.
Consider `O=C(O)c1ccc2c(c1)ncn2Cc1cccc(C(F)(F)F)c1`, for which the inhibition result in test [2], in test [16], in [17] and in test [18] was “inactive” each time. Also, the IC50 in [14] is 94 µM; in test [4] it was 13 µM; in test [7] it was 197 µM; in [8] it was 18.5 µM; in test [12], 340 µM. In addition, the Smax in test [15], in [20], in test [21] and in test [22] was 100% each time.
